Assay results: ChEMBL document CHEMBL4393705, “New chalcone-sulfonamide hybrids exhibiting anticancer and antituberculosis activity” (Eur J Med Chem, 2019)
Values after ≈ are worked out from the molar mass of the structure shown.

How the values were obtained:
CCRF-CEM = assay: Anticancer activity against human CCRF-CEM cells assessed as cell growth inhibition measured after 48 hrs by SRB assay; format: functional
Summary of the method: (§1)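 NCI-60 five-dose screen at 100, 10, 1.0, 0.1 and 0.01 µM final. Cells in RPMI-1640 with 5% FBS and 2 mM glutamine were seeded 24 h ahead at 37°C, 5% CO2. Compound exposure was 48 h, followed by TCA fixation and SRB staining, read at 515 nm. GI50 is the concentration giving 50% lower net protein increase than control, using time-zero plates.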

K562 = assay: Anticancer activity against human K562 cells assessed as cell growth inhibition measured after 48 hrs by SRB assay; format: functional; settings: K562, 48 h; for CC50: read-out: LC50 (the source's name); summary of the method: as §1
A549 = assay: Anticancer activity against human A549 cells assessed as cell growth inhibition measured after 48 hrs by SRB assay; format: functional; settings: A549, 48 h; summary of the method: as §1
EKVX = assay: Anticancer activity against human EKVX cells assessed as cell growth inhibition measured after 48 hrs by SRB assay; format: functional; summary of the method: as §1
HOP-62 = assay: Anticancer activity against human HOP62 cells assessed as cell growth inhibition measured after 48 hrs by SRB assay; format: functional; settings: HOP-62, 48 h; summary of the method: as §1
HOP-92 = assay: Anticancer activity against human HOP92 cells assessed as cell growth inhibition measured after 48 hrs by SRB assay; format: functional; settings: HOP-92, 48 h; summary of the method: as §1
NCI-H322M = assay: Anticancer activity against human NCI-H322M cells assessed as cell growth inhibition measured after 48 hrs by SRB assay; format: functional; summary of the method: as §1
NCI-H460 = assay: Anticancer activity against human NCI-H460 cells assessed as cell growth inhibition measured after 48 hrs by SRB assay; format: functional; settings: NCI-H460, 48 h; summary of the method: as §1
HCT-116 = assay: Anticancer activity against human HCT116 cells assessed as cell growth inhibition measured after 48 hrs by SRB assay; format: functional; settings: HCT-116, 48 h; summary of the method: as §1
HCT-15 = assay: Anticancer activity against human HCT15 cells assessed as cell growth inhibition measured after 48 hrs by SRB assay; format: functional; settings: HCT-15, 48 h; summary of the method: as §1
SW-620 = assay: Anticancer activity against human SW620 cells assessed as cell growth inhibition measured after 48 hrs by SRB assay; format: functional; settings: SW-620, 48 h; for CC50: read-out: LC50 (the source's name)
Summary of the method: (§2)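 NCI 60-cell screen, five-dose mode at 100, 10, 1.0, 0.1 and 0.01 µM. Cells grown in RPMI-1640 with 5% FBS and 2 mM L-glutamine, seeded and held 24 h at 37°C, 5% CO2, then exposed for 48 h. Fixed with cold TCA (10% final), stained with 0.4% SRB and read at 515 nm. Time-zero plates were used. GI50 is the concentration giving 50% lower net protein increase than control.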

SF-295 = assay: Anticancer activity against human SF295 cells assessed as cell growth inhibition measured after 48 hrs by SRB assay; format: functional; settings: SF-295, 48 h; summary of the method: as §1
SF-539 = assay: Anticancer activity against human SF539 cells assessed as cell growth inhibition measured after 48 hrs by SRB assay; format: functional; settings: SF-539, 48 h; for CC50: read-out: LC50 (the source's name); summary of the method: as §2
Malme-3M = assay: Anticancer activity against human MALME-3M cells assessed as cell growth inhibition measured after 48 hrs by SRB assay; format: functional; summary of the method: as §1
SK-MEL-28 = assay: Anticancer activity against human SK-MEL-28 cells assessed as cell growth inhibition measured after 48 hrs by SRB assay; format: functional; settings: SK-MEL-28, 48 h; for CC50: read-out: LC50 (the source's name); summary of the method: as §2
SK-MEL-5 = assay: Anticancer activity against human SK-MEL-5 cells assessed as cell growth inhibition measured after 48 hrs by SRB assay; format: functional; settings: SK-MEL-5, 48 h; for CC50: read-out: LC50 (the source's name); summary of the method: as §2
UACC-257 = assay: Anticancer activity against human UACC257 cells assessed as cell growth inhibition measured after 48 hrs by SRB assay; format: functional; settings: UACC-257, 48 h; for CC50: read-out: LC50 (the source's name); summary of the method: as §2
UACC-62 = assay: Anticancer activity against human UACC62 cells assessed as cell growth inhibition measured after 48 hrs by SRB assay; format: functional; settings: UACC-62, 48 h; for CC50: read-out: LC50 (the source's name); summary of the method: as §2
OVCAR-5 = assay: Anticancer activity against human OVCAR5 cells assessed as cell growth inhibition measured after 48 hrs by SRB assay; format: functional; settings: OVCAR-5, 48 h; for CC50: read-out: LC50 (the source's name); summary of the method: as §1
OVCAR-8 = assay: Anticancer activity against human OVCAR8 cells assessed as cell growth inhibition measured after 48 hrs by SRB assay; format: functional; settings: OVCAR-8, 48 h; summary of the method: as §1
786-0 = assay: Anticancer activity against human 786-O cells assessed as cell growth inhibition measured after 48 hrs by SRB assay; format: functional; settings: 786-0, 48 h; for CC50: read-out: LC50 (the source's name); summary of the method: as §1
ACHN = assay: Anticancer activity against human ACHN cells assessed as cell growth inhibition measured after 48 hrs by SRB assay; format: functional; settings: for CC50: read-out: LC50 (the source's name); summary of the method: as §1
RXF 393 = assay: Anticancer activity against human RXF393 cells assessed as cell growth inhibition measured after 48 hrs by SRB assay; format: functional; settings: RXF 393, 48 h; summary of the method: as §1
SN12C = assay: Anticancer activity against human SN12C cells assessed as cell growth inhibition measured after 48 hrs by SRB assay; format: functional; summary of the method: as §2
DU-145 = assay: Anticancer activity against human DU145 cells assessed as cell growth inhibition measured after 48 hrs by SRB assay; format: functional; settings: DU-145, 48 h; summary of the method: as §1
Hs-578T = assay: Anticancer activity against human Hs578T cells assessed as cell growth inhibition measured after 48 hrs by SRB assay; format: functional; summary of the method: as §1
NIH3T3 = assay: Cytotoxicity against mouse 3T3 cells assessed as cell viability measured after 48 hrs by MTT assay; format: cell-based; settings: nih3t3, 48 h
Summary of the method: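 3T3 fibroblasts in DMEM with 10% FBS and penicillin-streptomycin, seeded at 10^4 cells/well 24 h prior. Exposed 48 h to two-fold serial dilutions from a 100 mg/mL DMSO stock. MTT (5 mg/mL in PBS) added for 1.5 h, formazan dissolved in DMSO, read at 530 nm. Duplicate runs on different days. Value interpolated between DMSO (100%) and cycloheximide (0%) controls.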

[1] = tested on: Mycobacterium tuberculosis; assay: Antitubercular activity against Mycobacterium tuberculosis H37Rv ATCC27294 measured after 2-3 weeks by agar dilution SPOTi assay; format: functional; settings: H37Rv ATCC 27294
Summary of the method: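 Agar dilution SPOTi on Middlebrook 7H10 with 0.5% glycerol and 10% OADC. Final compound levels 50, 20, 10, 5, 2 mg/L, added from DMSO dilutions. 2 µL of a 10^6 CFU/mL inoculum from a 4-week Löwenstein-Jensen culture spotted per well, incubated 2-3 weeks at 37°C. MIC is the lowest concentration with no visible growth. Repeated on a separate day; isoniazid was the reference.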

For `COc1ccc(C(=O)/C=C/c2ccc(Cl)cc2)cc1S(N)(=O)=O`, the GI50 (CCRF-CEM) was 3.34 µM, the LC50 (CCRF-CEM) was > 100 µM and the GI50 (K562) was 0.57 µM. The CC50 (K562) was > 100 µM, the GI50 (A549) was 2.69 µM and the LC50 (concentration killing 50% of cells) (A549) was 30.8 µM. It also gave a GI50 (EKVX) of 4.56 µM, an LC50 (concentration killing 50% of cells) (EKVX) of 50.5 µM and a GI50 (HOP-62) of 2.51 µM. For the same compound, the LC50 (HOP-62) was 31.2 µM, the GI50 (HOP-92) was 2.14 µM and the LC50 (HOP-92) was 21.4 µM. For the same compound, the GI50 (NCI-H322M) was 2.04 µM, the LC50 (NCI-H322M) was 28.8 µM and the GI50 (NCI-H460) was 2.58 µM. The LC50 (concentration causing 50% net cell kill) (NCI-H460) was 30 µM, the GI50 (HCT-116) was 1.36 µM and the LC50 (concentration killing 50% of cells present at start) (HCT-116) was 5.36 µM. The GI50 (HCT-15) was 2.14 µM, the LC50 (concentration killing 50% of cells) (HCT-15) was 59.3 µM and the GI50 (SW-620) was 1.76 µM. For the same compound, the CC50 (SW-620) was 8.45 µM, the GI50 (SF-295) was 3.04 µM and the LC50 (SF-295) was 31.9 µM. The GI50 (SF-539) was 1.6 µM, the CC50 (SF-539) was 6.82 µM and the GI50 (Malme-3M) was 5.89 µM. For the same compound, the LC50 (Malme-3M) was 54.8 µM, the GI50 (SK-MEL-28) was 3.24 µM and the CC50 (SK-MEL-28) was 37.2 µM. The GI50 (SK-MEL-5) was 5.69 µM, the CC50 (SK-MEL-5) was 42.7 µM and the GI50 (UACC-257) was 12.2 µM. The CC50 (UACC-257) was 50.8 µM, the GI50 (UACC-62) was 4.88 µM and the CC50 (UACC-62) was 44.8 µM. It also gave a GI50 (OVCAR-5) of 3.08 µM, a CC50 (OVCAR-5) of 44.9 µM and a GI50 (OVCAR-8) of 3.55 µM. The LC50 (concentration giving 50% net cell kill) (OVCAR-8) was 32.6 µM, the GI50 (786-0) was 1.74 µM and the CC50 (786-0) was 7.82 µM. For the same compound, the GI50 (ACHN) was 1.94 µM, the CC50 (ACHN) was 8.75 µM and the GI50 (RXF 393) was 1.98 µM. For the same compound, the LC50 (concentration causing 50% net cell kill) (RXF 393) was 7.96 µM, the GI50 (SN12C) was 2.72 µM and the LC50 (concentration giving 50% net cell kill) (SN12C) was 31.5 µM. It also gave a GI50 (DU-145) of 3.42 µM, an LC50 (DU-145) of 36.3 µM and a GI50 (Hs-578T) of 3.28 µM. The LC50 (Hs-578T) was > 100 µM, the LC50 (NIH3T3) was 4.1 µM and the MIC [1] was 14 µM (≈ 4.93 µg/mL).

With `COc1ccc(C(=O)/C=C/c2ccc(Cl)cc2)cc1S(=O)(=O)Nc1c(N)nc(SC)[nH]c1=O` the GI50 (CCRF-CEM) was 2.66 µM, the LC50 (CCRF-CEM) was > 100 µM and the GI50 (K562) was 2.77 µM. For the same compound, the CC50 (K562) was > 100 µM, the GI50 (A549) was 2.57 µM and the LC50 (concentration killing 50% of cells) (A549) was 30 µM. For the same compound, the GI50 (EKVX) was 3.94 µM, the LC50 (concentration killing 50% of cells) (EKVX) was 80.3 µM and the GI50 (HOP-62) was 1.81 µM. For the same compound, the LC50 (HOP-62) was 8.7 µM, the GI50 (HOP-92) was 2.59 µM and the LC50 (HOP-92) was 32.6 µM. For the same compound, the GI50 (NCI-H322M) was 2.38 µM, the LC50 (NCI-H322M) was 28 µM and the GI50 (NCI-H460) was 2.49 µM. It also gave an LC50 (concentration causing 50% net cell kill) (NCI-H460) of 29.1 µM, a GI50 (HCT-116) of 1.56 µM and an LC50 (concentration killing 50% of cells present at start) (HCT-116) of 5.55 µM. The GI50 (HCT-15) was 3.24 µM, the LC50 (concentration killing 50% of cells) (HCT-15) was 83.9 µM and the GI50 (SW-620) was 1.58 µM. The CC50 (SW-620) was 28.3 µM, the GI50 (SF-295) was 2.72 µM and the LC50 (SF-295) was 34.7 µM. It also gave a GI50 (SF-539) of 2.1 µM, a CC50 (SF-539) of 15.1 µM and a GI50 (Malme-3M) of 3.02 µM. The LC50 (Malme-3M) was 41.8 µM, the GI50 (SK-MEL-28) was 2.1 µM and the CC50 (SK-MEL-28) was 17 µM. The GI50 (SK-MEL-5) was 2.72 µM, the CC50 (SK-MEL-5) was 32 µM and the GI50 (UACC-257) was 8.27 µM. It also gave a CC50 (UACC-257) of 50.1 µM, a GI50 (UACC-62) of 2.33 µM and a CC50 (UACC-62) of 27.4 µM. It also gave a GI50 (OVCAR-5) of 2.83 µM, a CC50 (OVCAR-5) of 38.2 µM and a GI50 (OVCAR-8) of 3.07 µM. It also gave an LC50 (concentration giving 50% net cell kill) (OVCAR-8) of 37.1 µM, a GI50 (786-0) of 1.95 µM and a CC50 (786-0) of 8.74 µM. It also gave a GI50 (ACHN) of 3.23 µM, a CC50 (ACHN) of 36.5 µM and a GI50 (RXF 393) of 1.6 µM. It also gave an LC50 (concentration causing 50% net cell kill) (RXF 393) of 6.67 µM, a GI50 (SN12C) of 3.45 µM and an LC50 (concentration giving 50% net cell kill) (SN12C) of 73.4 µM. The GI50 (DU-145) was 3.58 µM, the LC50 (DU-145) was 33.9 µM and the GI50 (Hs-578T) was 3.56 µM. The LC50 (Hs-578T) was > 100 µM, the LC50 (NIH3T3) was 13 µM and the MIC [1] was 20 µM (≈ 10.1 µg/mL).
